Measured values reported in the RNAGym collection of RNA variant scans (doi:10.1126/science.aae0568).
Variants at the floor of the assay were thinned out.

B1: tRNA (parent)
chain: GUUCCGUUGGCGUAAUGGUAACGCGUCUCCCUCCUAAGGAGAAGACUGCGGGUUCGAGUCCCGUACGGAACG

Variants of: B1
Experiment: yeast fitness relative to wild type (ratio to wild type); higher = fitter; tRNA-Arg(CCU), competitive growth, 37 C, YPD
How it was run: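 Changes in genotype frequencies gave Darwinian fitness relative to wild type. Frequencies were read by 100-nucleotide paired-end sequencing of gene amplicons before and after pooled Saccharomyces cerevisiae strains, carrying tRNA-Arg(CCU) gene variants at the native locus, were competed in YPD at 37°C for 24 hours in six replicates. A genotype was kept only with ≥ 100 starting reads, and estimates < 0.5 were set to 0.5.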
C5G G48C C49U U54G C66A gave a yeast fitness of 0.682. In the case of C5G G25A C46U G50C C66U, the yeast fitness is reported as ≤ 0.5. For C5G G9C A42G C49U U54C, the yeast fitness was 0.533. With C5G G17C C49U C61A the yeast fitness was ≤ 0.5. With C5G G9U A21C U54A A57G the yeast fitness was ≤ 0.5. In the case of C5G G41C U47G, the yeast fitness is reported as ≤ 0.5. Work on C5G G41C U47A yielded a yeast fitness of 0.526. For C5G G17C A42U G52A G67U, the yeast fitness was ≤ 0.5. With C5G G38A U59C the yeast fitness was ≤ 0.5. In the case of C5G G12C A20U C24G C33A C46A C55A, the yeast fitness is reported as ≤ 0.5. Work on C5G G39A A43U yielded a yeast fitness of 0.575. With C5G G18A C55A C61U the yeast fitness was ≤ 0.5. Variant C5G G23A A45U G52C has a yeast fitness of 0.626. With C5G G51A G52A the yeast fitness was ≤ 0.5. Variant C5G G17C C60U has a yeast fitness of 0.686. With C5G G12A C46U G48A G52C the yeast fitness was ≤ 0.5. C5G G12C G18A C24U C29U A36G showed a yeast fitness of 0.608. C5G G48C gave a yeast fitness of 0.758. For C5G G38C A69U, the yeast fitness was ≤ 0.5. For C5G G9C A21G, the yeast fitness was 0.531. Variant C5G G12A G25A has a yeast fitness of 0.783. For C5G G39A U47G C49G A69C, the yeast fitness was 0.764. C5G G18A showed a yeast fitness of 0.713. With C5G G18C the yeast fitness was 0.733. With C5G G23A C34A the yeast fitness was 0.723. In the case of C5G G12A A36U A42U U59C A65C, the yeast fitness is reported as ≤ 0.5. In the case of C5G G17A A20C C49G G51A, the yeast fitness is reported as ≤ 0.5. Work on C5G G25A C46U G50C yielded a yeast fitness of 0.593. For C5G G9A C31G, the yeast fitness was 0.767. For C5G G10A C11G U16G C33G C61A, the yeast fitness was ≤ 0.5. C5G G39C gave a yeast fitness of 0.675. In the case of C5G G10A A20U U26C U35C C49A G56A U64A, the yeast fitness is reported as ≤ 0.5. For C5G G9C U28C C55U, the yeast fitness was ≤ 0.5. In the case of C5G G10C G52A, the yeast fitness is reported as ≤ 0.5. Variant C5G G48A G68C has a yeast fitness of 0.653. C5G G25A C46U A69U gave a yeast fitness of 0.576. With C5G G18C C61U A65C the yeast fitness was ≤ 0.5. With C5G G41C U54A the yeast fitness was ≤ 0.5. Work on C5G G10A G52A A70G yielded a yeast fitness of 0.564. In the case of C5G G25C G44A A69C, the yeast fitness is reported as ≤ 0.5. In the case of C5G G17C G38C G52A, the yeast fitness is reported as ≤ 0.5. For C5G G23A A69C, the yeast fitness was ≤ 0.5. Variant C5G G25A C62G has a yeast fitness of 0.648. In the case of C5G G10C A43U C62A, the yeast fitness is reported as ≤ 0.5. For C5G G10C A37U G38A, the yeast fitness was ≤ 0.5. C5G G23A gave a yeast fitness of 0.668. With C5G G10C U47A A70G the yeast fitness was ≤ 0.5. With C5G G12A U47C C62A the yeast fitness was ≤ 0.5. In the case of C5G G48A G56C A65G, the yeast fitness is reported as ≤ 0.5. For C5G G10A C11G U16G, the yeast fitness was ≤ 0.5. With C5G G10C C30U G39C C55G the yeast fitness was ≤ 0.5. In the case of C5G G17C G25A A40C G68A, the yeast fitness is reported as ≤ 0.5. Variant C5G G44C has a yeast fitness of 0.688. In the case of C5G G18A G25A C61A, the yeast fitness is reported as ≤ 0.5. C5G G17C A20C A21U C27U C33G G67A gave a yeast fitness of 0.595. For C5G G9C G56C, the yeast fitness was ≤ 0.5. With C5G G18A A20U C55G the yeast fitness was ≤ 0.5. Variant C5G G44C U64C has a yeast fitness of 0.586. For C5G G44C G67U, the yeast fitness was 1.02. In the case of C5G G18C C62A, the yeast fitness is reported as ≤ 0.5. With C5G G10C C22A U32C the yeast fitness was ≤ 0.5. C5G G41C C49U showed a yeast fitness of 0.543. In the case of C5G G10C G52A A69U, the yeast fitness is reported as ≤ 0.5. For C5G G23A U54A, the yeast fitness was ≤ 0.5. For C5G G10C U13G C31G U59A, the yeast fitness was ≤ 0.5. In the case of C5G G10C G67A, the yeast fitness is reported as ≤ 0.5. In the case of C5G G39A U47G C49G C66U A69C, the yeast fitness is reported as 0.57. Variant C5G G25A G68C has a yeast fitness of 0.69. With C5G G25A U28G G38C C62G C66U the yeast fitness was ≤ 0.5. Variant C5G G23C G48A G67A has a yeast fitness of 0.567. With C5G G10A C11G U16G C33G A65G the yeast fitness was ≤ 0.5. With C5G G9C A20G A21C U59C the yeast fitness was ≤ 0.5. For C5G G50A A69U, the yeast fitness was 0.742. C5G G50A A69C showed a yeast fitness of 0.571. Variant C5G G17A A37C A65C has a yeast fitness of 0.588. In the case of C5G G25A A45C, the yeast fitness is reported as 0.705. For C5G G18A G48C G67A, the yeast fitness was ≤ 0.5. C5G G10A G52A gave a yeast fitness of 0.741. For C5G G51C U54A, the yeast fitness was ≤ 0.5. For C5G G10C, the yeast fitness was 0.651. In the case of C5G G12C, the yeast fitness is reported as 0.816. For C5G G25A C61U, the yeast fitness was 0.716. With C5G G10C C29A U32A C46G A57C the yeast fitness was ≤ 0.5. In the case of C5G G23C C33U A43C, the yeast fitness is reported as ≤ 0.5. For C5G G38A A43U G56A, the yeast fitness was ≤ 0.5. With C5G G18A A42C A45C the yeast fitness was ≤ 0.5. In the case of C5G G18C G56C, the yeast fitness is reported as ≤ 0.5. With C5G G48C G67C the yeast fitness was 0.573. With C5G G41C G67C the yeast fitness was 0.631. For C5G G12C G18A C24U C29U A36G A45C A69C, the yeast fitness was ≤ 0.5. With C5G G10A C11G U16G C33G G58A A65G the yeast fitness was ≤ 0.5. With C5G G23A C61G the yeast fitness was ≤ 0.5. Work on C5G G23A C61A yielded a yeast fitness of 0.529. For C5G G23A G25C, the yeast fitness was ≤ 0.5. For C5G G10C A15C C34U C55A, the yeast fitness was ≤ 0.5. With C5G G41A the yeast fitness was 0.698. Work on C5G G41C yielded a yeast fitness of 0.736. In the case of C5G G44C C62U C66U A69C, the yeast fitness is reported as 0.515. With C5G G44C C49G A69U the yeast fitness was ≤ 0.5. For C5G G10C U19G A45C G51A, the yeast fitness was ≤ 0.5. In the case of C5G G25A U59G, the yeast fitness is reported as 0.631. Work on C5G G25C U47C yielded a yeast fitness of 0.545. In the case of C5G G39A C46U G67A, the yeast fitness is reported as ≤ 0.5. C5G G23A G44C G67U gave a yeast fitness of 0.589. With C5G G25A U47C the yeast fitness was 0.781. With C5G G25A C34A C49G G50A the yeast fitness was ≤ 0.5. With C5G G18C C31A G38U the yeast fitness was ≤ 0.5. In the case of C5G G17C U47A C55A G68A, the yeast fitness is reported as 0.562. With C5G G18C C60G the yeast fitness was ≤ 0.5. With C5G G48A C49G the yeast fitness was 0.658. C5G G12A C46U gave a yeast fitness of 0.572. With C5G G9C A42G U54C U59C the yeast fitness was ≤ 0.5. In the case of C5G G10C U13G A37C, the yeast fitness is reported as 0.508. In the case of C5G G12U A45U A57U, the yeast fitness is reported as ≤ 0.5. For C5G G17C G23C C33G A43C, the yeast fitness was ≤ 0.5. With C5G G48C C49U the yeast fitness was 0.622. With C5G G17C C62U A65C the yeast fitness was 0.52. With C5G G17C A20C A21U C27U C33G the yeast fitness was ≤ 0.5. In the case of C5G G17A C22U C46U C66U A70C, the yeast fitness is reported as 0.62. With C5G G25A C34G A42U G50C U54C A70C the yeast fitness was ≤ 0.5. With C5G G18C C31A the yeast fitness was ≤ 0.5. In the case of C5G G9C C30G, the yeast fitness is reported as ≤ 0.5. With C5G G17A A40C the yeast fitness was 0.651. For C5G G10C C31U A70G, the yeast fitness was ≤ 0.5. With C5G G17A C34A G39C A40C G56C C61G C62G G68C the yeast fitness was ≤ 0.5. For C5G G10A C11G U16G C33G U47A C60A, the yeast fitness was ≤ 0.5. For C5G G12A A14G C30G A45G G52A, the yeast fitness was ≤ 0.5. Work on C5G G25C G56A yielded a yeast fitness of 0.62. In the case of C5G G10A C29G, the yeast fitness is reported as ≤ 0.5. In the case of C5G G25A A42C G68U, the yeast fitness is reported as ≤ 0.5. With C5G G23C C33U A43C U64A the yeast fitness was ≤ 0.5. In the case of C5G G9C A20U A21G C24G C27G A43G, the yeast fitness is reported as ≤ 0.5. With C5G G10A A20U C24U C34U A43U A69C the yeast fitness was 0.667. C5G G23A G25C C49U gave a yeast fitness of 0.544. C5G G12A C46U G52C showed a yeast fitness of 0.61. With C5G G12A A36U A42U U59C the yeast fitness was ≤ 0.5. In the case of C5G G17A G18A A57C, the yeast fitness is reported as 0.554. Work on C5G G48C G56A yielded a yeast fitness of 0.544. With C5G G9C C33G A45G C55G G56C the yeast fitness was ≤ 0.5. For C5G G9C A14C, the yeast fitness was ≤ 0.5. In the case of C5G G50C G51C G56A, the yeast fitness is reported as ≤ 0.5. With C5G G17C A70U the yeast fitness was ≤ 0.5. With C5G G17C A43U the yeast fitness was 0.516. For C5G G18A C27G C30U C31G, the yeast fitness was ≤ 0.5. In the case of C5G G17C U47A C55A, the yeast fitness is reported as 0.516. C5G G9C showed a yeast fitness of 0.696. In the case of C5G G9C A57U, the yeast fitness is reported as ≤ 0.5. For C5G G10A C11G U16G C33G U59C, the yeast fitness was ≤ 0.5. With C5G G25C C29G A65U the yeast fitness was ≤ 0.5. For C5G G23C C31U A37C, the yeast fitness was ≤ 0.5. With C5G G51C C61G the yeast fitness was 0.607. For C5G G41A A42C G50C A70G, the yeast fitness was ≤ 0.5. In the case of C5G G18A A57G A65C, the yeast fitness is reported as ≤ 0.5. With C5G G10A A40G A70G the yeast fitness was ≤ 0.5. With C5G G38C G68A the yeast fitness was ≤ 0.5. C5G G25C A37G gave a yeast fitness of 0.504. With C5G G9C C30G C66U the yeast fitness was ≤ 0.5. For C5G G17C G25A G51A, the yeast fitness was ≤ 0.5. Variant C5G G50A C55G A65C has a yeast fitness of 0.551. With C5G G9C A42G U54C the yeast fitness was 0.641. In the case of C5G G39C A70G, the yeast fitness is reported as 0.596. Work on C5G G48A C49U A57G yielded a yeast fitness of 0.624. For C5G G38C U47G C62U, the yeast fitness was ≤ 0.5. For C5G G17A G38A A40G A69U, the yeast fitness was ≤ 0.5. For C5G G17C C46U G68A, the yeast fitness was ≤ 0.5. In the case of C5G G9C G18A G25C A37C A43G, the yeast fitness is reported as ≤ 0.5. With C5G G10C G68U the yeast fitness was ≤ 0.5.
